Source: the EternaBench riboswitch data

Tested on: MS2 coat protein
Assay: apparent Kd, MS2 coat protein; higher = weaker binding; RNA-MaP array
In short: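 RNA designs were transcribed from sequenced DNA templates on an Illumina sequencing chip and then incubated at room temperature with fluorescently labeled MS2 coat protein at 1.5 nM to 3 μM, with or without input ligand, in Tris-HCl pH 7.5 buffer containing KCl, MgCl2, BSA, DTT, tRNA and Tween20. Incubation lasted 0.8–1.5 h at the lowest protein concentrations and 10–20 min at the highest. Apparent Kd is the median of binding-curve fits made for each cluster. Designs measured on fewer than 10 clusters were excluded.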

[1] = designed as: OFF switch for flavin mononucleotide, no ligand
[2] = ligand present: flavin mononucleotide, designed as: OFF switch for flavin mononucleotide
[3] = designed as: ON switch for flavin mononucleotide, no ligand
[4] = ligand present: flavin mononucleotide, designed as: ON switch for flavin mononucleotide
[5] = designed as: OFF switch for tryptophan, no ligand
[6] = ligand present: tryptophan, designed as: OFF switch for tryptophan
[7] = designed as: OFF switch for theophylline, no ligand
[8] = ligand present: theophylline, designed as: OFF switch for theophylline

Sequence	apparent Kd [1] [nM]	apparent Kd [2] [nM]	also measured
GUUGGACAUGAGGAUCACCCAUGUGAAUUGUUUUCCACGUACUAGGAUAUCGCGGGACAAACCAUCGAGAAGGAGUCGACCUAA	14.4	12.2	
CAUCCUCUUUGACAUGAGGAUCACCCAUGUAUUGCAGUGACCAGAAGGCGUUCCCACAAAGUGGACGAGGAUAUGGAAAAGCCG	193	184	
UUGUGUUCUUAGGAUAUACAACUUACCAUCAGAGUAGAAGGAAGGACAUGAGGAUCACCCAUGUGGGCUAGCAG	154	21.7	
GAGGUAACGUAGAAGGCGAGGGCAAUACCUGUUCGAGGAUAUACUAUUAGACAUGAGGAUCACCCAUGUGGAGAUUGAUCGUCA	241	339	
AUCGGUAAAACUCAGGAUAUAGAAAUAGACACAUGAGGAUCACCCAUGUUAACUACACAAAGAAUCUAGAAGGGAGCAGGUGUCUA			apparent Kd [3]: 78.2 nM; apparent Kd [4]: 44.9 nM
GCAAAUGCUGAGAAGGUGAUGAAUAACUCCUCGAUGUAACUUGACAUGAGGAUCACCCAUGUCAUCAAGGAUAUCAAAGUGAAC	9.54	16.2	
GUUGACGAGUCAGGAUAUGAUUAGUGGGAGAAACAGCAACUCACAUGAGGAUCACCCAUGUAUGUUCAGAAGGGACGCCGAUCA	63.9	183	
UUAGGGCGGUAGAAGGAGGAUUACAUGAGGAUCACCCAUGUGGCAGGAGGCGAGGCUCAGUUACCCUAGGAUAUACAUCAGGUU	24.9	21.5	
ACAUGAGGAUCACCCAUGUAAAUGAUAUGUCACCAUGAUGUUAGAAGGAAAGCGGAAAGUCAAUUUUAGGAUAUAAUGUAUUGA			apparent Kd [3]: 11.9 nM; apparent Kd [4]: 8.51 nM
AUAAGUAUAGGAUAUACAGGUAAGCGUUCUUACCGAUCCAGACAUGAGGAUCACCCAUGUAGAAGGAUACGUCU	8.18	7.87	
UUUUUAGGACAAGGAUAUUGAAUCGCACAUGAGGAUCACCCAUGUCCUCUGCAUACAGCGGACUUCAAGAAGGUGUCGACCAAU			apparent Kd [3]: 971 nM; apparent Kd [4]: 832 nM
UAGCGGACUGUGAGGAUAUAGCAAAUUCAACAAUUCUAGAAGGCACAUGAGGAUCACCCAUGUAGAGUGAUUAA	38.5	70.7	
ACCCAGACAUGAGGAUCACCCAUGUAAAUAGAGUACAUCAGGAGAAGGUUCAAAGGGCCUACCCGAAAGGAUAUCCUCGGCGUA			apparent Kd [3]: 30.8 nM; apparent Kd [4]: 25.7 nM
GGUACUCUGUACUAACAUGAGGAUCACCCAUGUAGGCAAACUCAGGAUAUAUUGAACACACCUAGAUAGAAGGGAGUUCGUGAU			apparent Kd [3]: 11.2 nM; apparent Kd [4]: 9.66 nM
UAGAGCCAGUCGGCCGCCACUCUCCAUAUGUGAGCCUUUAAGUUCUACAUGAGGAUCACCCAUGUGAGGACCGGGACCGAAUCUA			apparent Kd [5]: 60.3 nM; apparent Kd [6]: 80.7 nM
ACUAGCAUAGGAUAUCACCACAGGUACAUGAGGAUCACCCAUGUGAGACUAGCUAGCUGCUGAGAAGGAUGAAAGG	27.9	23.6	
AAAGGCGUAGGAUAUACAUGAGGAUCACCCAUGUAUCACAAUAACGAGGAAUGAAAGUGUAGAAGGACGAUAAC	7.48	6.8	
AGUACCAAUGAGGAUACCAGAGUGCGACGCCGAAACCUUGACAUGAGGAUCACCCAUGUACUCCCUUGGCAGCCUGUACUUGCCA			apparent Kd [7]: 35.9 nM; apparent Kd [8]: 82.6 nM
GGUUUACAUGAGGAUCACCCAUGUCCUGACAUGAGUUAGAAACAGGAUAUGGCGCAAGAAAAUGUCCAGAAGGGUUCAUAGCAA			apparent Kd [3]: 238 nM; apparent Kd [4]: 70.2 nM
CCAAACACUGGAGGAUAUGCAAGAACAUGAGGAUCACCCAUGUAGUAACGAUAAAGAAAACAAGCGCAGAAGGCCACAUCUCUA			apparent Kd [3]: 14.2 nM; apparent Kd [4]: 6.49 nM
GCGACUCUCGUGAAGCGACAUGAGGAUCACCCAUGUAACACUAGAAGGAGGCACGAUACGAUGUCCUAGGAUAUAGACACGGCU	27.8	26.4	
CUUAUGAUCGAGGAUAUCACAAAUGGGCAGCGUUGAGAAGGCGACACAUGAGGAUCACCCAUGUAAUCAACAGU	18.4	15.9	
GACGAGUGCGAGUCACAUGAGGAUCACCCAUGUAACCAUGGGCAGGAUAUCUACCAGUUACUUUCAGAGAAGGGCCAACGAACU			apparent Kd [3]: 419 nM; apparent Kd [4]: 108 nM
AACCACGAGUCGGCCGCCACUUGCAACUAGUUUCAGAAGCAGAAACAUGAGGAUCACCCAUGUCGAAGGACCGGGACUUUACAGG			apparent Kd (designed as: ON switch for tryptophan, no ligand): 23.2 nM; apparent Kd (ligand present: tryptophan, designed as: ON switch for tryptophan): 18.7 nM
ACAUCUUGUACGGCCGCCACUAACAGAUUCAGCGUCGGAGCCAACUACAUGAGGAUCACCCAUGUUAGGACCGGGUACUGUCCAC			apparent Kd [5]: 17.7 nM; apparent Kd [6]: 34.9 nM
CCGCUUGCAGGAUAUACAUGAGGAUCACCCAUGUUAAGAGAACAGUAACAAAGCAUUUGUAGAAGGGCAAUACG	9.81	9.19	
CCAGCCCUUCUAGAUACCAGCUUUCAAUAUAAGACAACUCACAUGAGGAUCACCCAUGUUAGCCCUUGGCAGCUAAGAUCCACAA			apparent Kd [7]: 52.1 nM; apparent Kd [8]: 57.3 nM
